This assay deals with Transient receptor potential cation channel subfamily V member 1 (Rattus norvegicus, UniProt O35433). Put plainly: Antagonist activity at TRPV1 in Sprague-Dawley rat DRG neurons assessed as inhibition of capsaicin-induced [45]Ca2+ uptake. In kind it is functional. Put shortly:
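Neonatal rat DRG neurons from all spinal levels were dissociated with collagenase/trypsin, then grown 3 days on poly-D-ornithine (1500–1700 neurons/well) in DME/F12 with 10% horse serum and C6-conditioned medium, with cytosine arabinoside for the first 2 days. Cells were exposed to ⁴⁵Ca²⁺, 0.5 capsaicin and compound for 10 min at room temperature, lysed in 0.3% SDS, and scintillation-counted. IC50 = 50% reduction of capsaicin response.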

As usually defined, the IC50 is the concentration that gives 50% inhibition.

Chain of Transient receptor potential cation channel subfamily V member 1 (O35433 whole entry): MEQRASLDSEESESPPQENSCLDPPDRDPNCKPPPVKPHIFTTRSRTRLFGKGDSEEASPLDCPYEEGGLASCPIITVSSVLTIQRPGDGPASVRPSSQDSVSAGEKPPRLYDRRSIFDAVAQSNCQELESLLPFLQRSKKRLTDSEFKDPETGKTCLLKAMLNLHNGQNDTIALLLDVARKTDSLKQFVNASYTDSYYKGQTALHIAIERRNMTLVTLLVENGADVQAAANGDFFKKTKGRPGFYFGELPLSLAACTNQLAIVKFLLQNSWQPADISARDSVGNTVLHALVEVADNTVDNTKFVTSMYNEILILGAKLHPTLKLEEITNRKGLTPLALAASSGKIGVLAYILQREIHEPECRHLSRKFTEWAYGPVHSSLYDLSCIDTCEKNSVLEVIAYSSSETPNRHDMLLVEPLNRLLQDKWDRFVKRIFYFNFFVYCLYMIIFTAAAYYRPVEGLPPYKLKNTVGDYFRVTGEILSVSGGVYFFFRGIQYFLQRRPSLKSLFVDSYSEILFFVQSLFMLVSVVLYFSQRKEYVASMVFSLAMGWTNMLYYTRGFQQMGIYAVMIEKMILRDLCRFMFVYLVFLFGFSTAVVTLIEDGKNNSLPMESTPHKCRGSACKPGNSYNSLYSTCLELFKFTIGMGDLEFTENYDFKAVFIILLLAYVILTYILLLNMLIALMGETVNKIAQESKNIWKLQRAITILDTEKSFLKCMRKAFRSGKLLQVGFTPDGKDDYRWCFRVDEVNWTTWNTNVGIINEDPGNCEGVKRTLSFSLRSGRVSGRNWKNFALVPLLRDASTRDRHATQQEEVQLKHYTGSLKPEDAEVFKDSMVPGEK

Consider `C=Cc1cc(CNC(=S)CCc2ccc(C(C)(C)C)cc2)ccc1NS(C)(=O)=O`, for which the IC50 turned out to be 0.061 µM.
As to `CC(C)(C)c1ccc(CCC(=S)NCc2ccc(NS(C)(=O)=O)c(I)c2)cc1`, the IC50 came to 0.3 µM.
As to `CC(C)(C)c1ccc(CCC(=S)NCc2ccc(NS(C)(=O)=O)cc2C(F)(F)F)cc1`, the IC50 was determined as 2.4 µM.
In the case of `COC(=O)c1cc(CNC(=S)CCc2ccc(C(C)(C)C)cc2)ccc1NS(C)(=O)=O`, the IC50 was 3.7 µM.
For the molecule `CCc1cc(CNC(=S)CCc2ccc(C(C)(C)C)cc2)ccc1NS(C)(=O)=O`, the IC50 is 0.24 µM.
`C=Cc1cc(CNC(=S)CCc2ccc(C(C)(C)C)cc2)cc(F)c1NS(C)(=O)=O`: the IC50 is 0.032 µM.
As for `Cc1cc(CNC(=S)CCc2ccc(C(C)(C)C)cc2)ccc1NS(C)(=O)=O`, the figure is 0.06 µM.
Take `CC(C)(C)c1ccc(CCC(=S)NCc2ccc(NS(C)(=O)=O)c([N+](=O)[O-])c2)cc1`: the IC50 is 0.072 µM.
With `Cc1cc(CNC(=O)CCc2ccc(C(C)(C)C)cc2)cc(C)c1NS(C)(=O)=O`, the IC50 was found to be 0.62 µM.
In the case of `CC(C)(C)c1ccc(CCC(=O)NCc2cc(F)c(NS(C)(=O)=O)c(C3CC3)c2)cc1`, the IC50 stood at 0.36 µM.
As to `CC(C)(C)c1ccc(CCC(=S)NCc2cc(F)c(NS(C)(=O)=O)c(C#N)c2)cc1`, the 50% inhibitory concentration (IC50) came to 0.028 µM.
As for `CC(C)(C)c1ccc(CCC(=S)NCc2ccc(NS(C)(=O)=O)cc2Cl)cc1`, the figure is 3.5 µM; as for `C#Cc1cc(CNC(=S)CCc2ccc(C(C)(C)C)cc2)cc(F)c1NS(C)(=O)=O`, 0.075 µM; as for `Cc1cc(CNC(=O)CCc2ccc(C(C)(C)C)cc2)cc(Cl)c1NS(C)(=O)=O`, 0.1 µM.
For the molecule `CC(C)(C)c1ccc(CCC(=S)NCc2ccc(NS(C)(=O)=O)c(F)c2)cc1`, the half-inhibitory concentration (IC50) was 0.04 µM.
For `Cc1cc(CNC(=S)CCc2ccc(C(C)(C)C)cc2)cc(C)c1NS(C)(=O)=O`, the half-inhibitory concentration (IC50) worked out at 2.9 µM.
For the molecule `CC(C)(C)c1ccc(CCC(=S)NCc2cc(F)c(NS(C)(=O)=O)c(C3CC3)c2)cc1`, the IC50 was determined as 0.27 µM.
In the case of `CC(C)(C)c1ccc(CCC(=S)NCc2ccc(NS(C)(=O)=O)c(C(F)(F)F)c2)cc1`, the IC50 was 0.94 µM.
For `CC(C)(C)c1ccc(CCC(=S)NCc2ccc(NS(C)(=O)=O)c(C(=O)O)c2)cc1`, the concentration for half-maximal inhibition (IC50) came to 22.6 µM.
For the molecule `Cc1cc(CNC(=S)CCc2ccc(C(C)(C)C)cc2)cc(Cl)c1NS(C)(=O)=O`, the half-inhibitory concentration (IC50) was determined as 0.08 µM.
On to `CC(C)(C)c1ccc(CCC(=S)NCc2ccc(NS(C)(=O)=O)c(Cl)c2)cc1`, for which the IC50 stood at 0.096 µM.
Turning to `CC(=O)c1cc(CNC(=S)CCc2ccc(C(C)(C)C)cc2)ccc1NS(C)(=O)=O`, the half-inhibitory concentration (IC50) was determined as 1 µM.
As to `CC(C)(C)c1ccc(CCC(=S)NCc2ccc(NS(C)(=O)=O)c(C#N)c2)cc1`, the half-maximal inhibitory concentration (IC50) was found to be 0.055 µM.

The record behind these values is ChEMBL document CHEMBL1153104, “Synthesis and structural optimization of multiple H-bonding region of diarylalkyl (thio)amides as novel TRPV1 antagonists” (Bioorg Med Chem, 2009).
